Values belong to the molecule of their own block, whether it stands above or below them.
What was measured:
Oxoeicosanoid receptor 1 [1] = target: T1, Oxoeicosanoid receptor 1 (Homo sapiens, UniProt Q8TDS5); test: Antagonist activity at OXE receptor in human neutrophils assessed as inhibition of 5-oxo-ETE-induced calcium mobilization incubated for 2 mins followed by 5-oxo-ETE addition by fluorescence assay; assay type: functional
Outline: (§1)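 Human neutrophils were isolated from healthy donors by dextran sedimentation and Ficoll-Paque centrifugation, then loaded with indo-1. Fluorescence was read at 37 °C in a stirred cuvette. Antagonist was added at various concentrations; 2 min later 5-oxo-ETE (10 nM) was added. Digitonin (final 0.1%) followed 1 min later to give maximal fluorescence.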

[2] = Plasma concentration in cynomolgus monkey at 30 mg/kg administered as oral gavage measured after 1 hr by RP-HPLC analysis; assay type: ADME, organism-based, Macaca fascicularis
Outline: (§2)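 Female cynomolgus monkeys (2.5–3.5 kg). Compound dissolved in EtOH at 75 mg/mL, diluted in 10 volumes of 20 mM NaHCO3 pH 8.0 (9.1% EtOH) and given by oral gavage; 4.4 mL/kg for 30 mg/kg, 2.2 mL/kg for lower doses. Blood drawn into heparin pre-dose and at 0.5, 1, 2, 4, 8, 12, 24 h, sometimes 3 and 7 days. Plasma diluted with 2 volumes MeOH plus internal standard, then RP-HPLC.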

[3] = Plasma concentration in cynomolgus monkey at 30 mg/kg administered as oral gavage measured after 8 hrs by RP-HPLC analysis; assay type: ADME, organism-based, Macaca fascicularis; outline: as §2
[4] = Tmax in cynomolgus monkey plasma at 30 mg/kg administered via oral gavage by RP-HPLC analysis; assay type: ADME, organism-based, Macaca fascicularis; outline: as §2
[5] = Cmax in cynomolgus monkey plasma at 30 mg/kg administered via oral gavage by RP-HPLC analysis; assay type: ADME, organism-based, Macaca fascicularis; design: dose 30 mg/kg, route oral; outline: as §2
[6] = Half life in cynomolgus monkey plasma at 30 mg/kg administered via oral gavage by RP-HPLC analysis; assay type: ADME, organism-based, Macaca fascicularis; outline: as §2
[7] = AUC (0 to 24 hrs) in cynomolgus monkey plasma at 30 mg/kg administered via oral gavage by RP-HPLC analysis; assay type: ADME, organism-based, Macaca fascicularis; design: dose 30 mg/kg, time < 24 hr, route oral; outline: as §2
Oxoeicosanoid receptor 1 [8] = target: T1, Oxoeicosanoid receptor 1; test: Antagonist activity at OXE receptor in human neutrophils assessed as inhibition of 5-oxo-ETE-induced calcium mobilization incubated for 2 mins followed by 5-oxo-ETE addition measured after 1 min by fluorescence assay; assay type: functional; outline: as §1
[9] = Plasma concentration in cynomolgus monkey at 30 mg/kg administered via oral gavage after 3 days by RP-HPLC analysis; assay type: ADME, organism-based, Macaca fascicularis; outline: as §2
[10] = Plasma concentration in cynomolgus monkey at 30 mg/kg administered via oral gavage after 7 days by RP-HPLC analysis; assay type: ADME, organism-based, Macaca fascicularis; outline: as §2
[11] = Drug level in cynomolgus monkey plasma treated with 30 mg/kg 5-(5-Chloro-1-methyl-2-(6-phenylhexyl)-1H-indol-3-yl)-3-methyl-5-oxopentanoic Acid administered via oral gavage assessed as compound formation after 12 hrs by RP-HPLC analysis; assay type: ADME, organism-based, Macaca fascicularis; conditions: in vivo
Outline: (§3)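 Monkeys received 30 mg/kg by oral gavage in EtOH/20 mM NaHCO3 pH 8.0 vehicle. A plasma extract taken 12 h later was run by RP-HPLC on a C18 column (4 µm, 3.9 x 150 mm) with a 15-min gradient of 70–100% MeOH in H2O, both containing 0.02% HOAc. The tetramethylene analog served as internal standard.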

[12] = Tmax in cynomolgus monkey plasma at 15 mg/kg administered via oral gavage by RP-HPLC analysis; assay type: ADME, organism-based, Macaca fascicularis
[13] = Tmax in cynomolgus monkey plasma at 1 mg/kg administered via oral gavage by RP-HPLC analysis; assay type: ADME, organism-based, Macaca fascicularis; outline: as §2
[14] = Tmax in cynomolgus monkey plasma at 2 mg/kg administered via oral gavage by RP-HPLC analysis; assay type: ADME, organism-based, Macaca fascicularis; outline: as §2
[15] = Tmax in cynomolgus monkey plasma at 5 mg/kg administered via oral gavage by RP-HPLC analysis; assay type: ADME, organism-based, Macaca fascicularis; outline: as §2
[16] = Tmax in cynomolgus monkey plasma at 10 mg/kg administered via oral gavage by RP-HPLC analysis; assay type: ADME, organism-based, Macaca fascicularis; outline: as §2
[17] = Cmax in cynomolgus monkey plasma at 15 mg/kg administered via oral gavage by RP-HPLC analysis; assay type: ADME, organism-based, Macaca fascicularis; design: dose 15 mg/kg, route oral
[18] = Cmax in cynomolgus monkey plasma at 1 mg/kg administered via oral gavage by RP-HPLC analysis; assay type: ADME, organism-based, Macaca fascicularis; design: dose 1 mg/kg, route oral; outline: as §2
[19] = Cmax in cynomolgus monkey plasma at 2 mg/kg administered via oral gavage by RP-HPLC analysis; assay type: ADME, organism-based, Macaca fascicularis; design: dose 2 mg/kg, route oral; outline: as §2
[20] = Cmax in cynomolgus monkey plasma at 5 mg/kg administered via oral gavage by RP-HPLC analysis; assay type: ADME, organism-based, Macaca fascicularis; design: dose 5 mg/kg, route oral; outline: as §2
[21] = Cmax in cynomolgus monkey plasma at 10 mg/kg administered via oral gavage by RP-HPLC analysis; assay type: ADME, organism-based, Macaca fascicularis; design: dose 10 mg/kg, route oral; outline: as §2
[22] = Half life in cynomolgus monkey plasma at 15 mg/kg administered via oral gavage by RP-HPLC analysis; assay type: ADME, organism-based, Macaca fascicularis
[23] = Half life in cynomolgus monkey plasma at 1 mg/kg administered via oral gavage by RP-HPLC analysis; assay type: ADME, organism-based, Macaca fascicularis; outline: as §2
[24] = Half life in cynomolgus monkey plasma at 2 mg/kg administered via oral gavage by RP-HPLC analysis; assay type: ADME, organism-based, Macaca fascicularis; outline: as §2
[25] = Half life in cynomolgus monkey plasma at 5 mg/kg administered via oral gavage by RP-HPLC analysis; assay type: ADME, organism-based, Macaca fascicularis; outline: as §2
[26] = Half life in cynomolgus monkey plasma at 10 mg/kg administered via oral gavage by RP-HPLC analysis; assay type: ADME, organism-based, Macaca fascicularis; outline: as §2
[27] = AUC (0 to 24 hrs) in cynomolgus monkey plasma at 15 mg/kg administered via oral gavage by RP-HPLC analysis; assay type: ADME, organism-based, Macaca fascicularis; design: time < 24 hr, dose 15 mg/kg, route oral
[28] = AUC (0 to 24 hrs) in cynomolgus monkey plasma at 1 mg/kg administered via oral gavage by RP-HPLC analysis; assay type: ADME, organism-based, Macaca fascicularis; design: time < 24 hr, dose 1 mg/kg, route oral; outline: as §2
[29] = AUC (0 to 24 hrs) in cynomolgus monkey plasma at 2 mg/kg administered via oral gavage by RP-HPLC analysis; assay type: ADME, organism-based, Macaca fascicularis; design: dose 2 mg/kg, time < 24 hr, route oral; outline: as §2
[30] = AUC (0 to 24 hrs) in cynomolgus monkey plasma at 5 mg/kg administered via oral gavage by RP-HPLC analysis; assay type: ADME, organism-based, Macaca fascicularis; design: dose 5 mg/kg, time < 24 hr, route oral; outline: as §2
[31] = AUC (0 to 24 hrs) in cynomolgus monkey plasma at 10 mg/kg administered via oral gavage by RP-HPLC analysis; assay type: ADME, organism-based, Macaca fascicularis; design: time < 24 hr, dose 10 mg/kg, route oral; outline: as §2
[32] = Plasma concentration in cynomolgus monkey at 30 mg/kg administered via oral gavage after 24 hrs by chiral-HPLC analysis; assay type: ADME, organism-based, Macaca fascicularis
Outline: (§4)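 After oral gavage of racemate at 30 mg/kg, plasma C025 or its metabolite was isolated by RP-HPLC, then run by chiral HPLC on Cellulose-1 at 2 ml/min and 30 °C. Mobile phase was hexane/MeOH/HOAc 97.5:2.5:0.1 for parent and 97:3:0.1 for metabolite. Samples were taken at 4 h and 24 h; n=2 for enantiomer levels.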

[33] = Drug metabolism in cynomolgus monkey plasma at 30 mg/kg administered via oral gavage assessed as metabolite (R)-5-(5-Chloro-2-((S)-1-hydroxy-6-phenylhexyl)-1-methyl-1Hindol-3-yl)-3-methyl-5-oxopentanoic acid formation after 4 hrs by chiral-HPLC analysis; assay type: ADME, organism-based, Macaca fascicularis; conditions: in vivo; outline: as §4
[34] = Drug metabolism in cynomolgus monkey plasma at 30 mg/kg administered via oral gavage assessed as metabolite (S)-5-(5-Chloro-2-((S)-1-hydroxy-6-phenylhexyl)-1-methyl-1Hindol-3-yl)-3-methyl-5-oxopentanoic acid formation after 24 hrs by chiral-HPLC analysis; assay type: ADME, organism-based, Macaca fascicularis; conditions: in vivo; outline: as §4
[35] = Drug metabolism in cynomolgus monkey plasma at 30 mg/kg administered via oral gavage assessed as phenylpentamethylene side chain modification after 12 hrs by RP-HPLC analysis; assay type: ADME, organism-based, Macaca fascicularis; conditions: in vivo; outline: as §3
[36] = Drug metabolism in cynomolgus monkey plasma at 30 mg/kg administered via oral gavage assessed as metabolite (S)-5-(5-Chloro-2-((S)-1-hydroxy-6-phenylhexyl)-1-methyl-1Hindol-3-yl)-3-methyl-5-oxopentanoic acid formation after 12 hrs by RP-HPLC analysis; assay type: ADME, organism-based, Macaca fascicularis; conditions: in vivo; outline: as §3

T1 sequence (Q8TDS5 whole entry): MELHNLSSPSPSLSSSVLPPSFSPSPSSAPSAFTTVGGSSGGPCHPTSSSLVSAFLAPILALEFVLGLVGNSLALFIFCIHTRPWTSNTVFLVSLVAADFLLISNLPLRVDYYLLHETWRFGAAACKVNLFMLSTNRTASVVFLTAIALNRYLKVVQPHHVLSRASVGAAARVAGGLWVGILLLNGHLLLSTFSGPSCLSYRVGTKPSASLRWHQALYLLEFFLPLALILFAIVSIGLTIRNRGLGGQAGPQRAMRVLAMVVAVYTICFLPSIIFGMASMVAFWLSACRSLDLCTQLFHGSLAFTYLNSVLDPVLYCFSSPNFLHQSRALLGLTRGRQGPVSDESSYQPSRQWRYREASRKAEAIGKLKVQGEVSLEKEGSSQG

SMILES: CCCCC/C=C\C[C@H](O)/C=C/C=C\C=C\C(=O)CCCC(=O)O
IC50 (Oxoeicosanoid receptor 1 [1]): 500 nM

SMILES: CCCCCCc1c(C(=O)C[C@H](C)CC(=O)O)c2cc(Cl)ccc2n1C
concentration at 1 h [2]: 36 µM
concentration at 8 h [3]: 1.6 µM
Tmax [4]: 1 h
Cmax [5]: 36 µM
half-life [6]: 1.6 h
AUC(0-t) at 24 h [7]: 100 µM·h

SMILES: C[C@@H](CC(=O)O)CC(=O)c1c([C@@H](O)CCCCCc2ccccc2)n(C)c2ccc(Cl)cc12
IC50 (Oxoeicosanoid receptor 1 [8]): 120 nM

SMILES: CC(CC(=O)O)CC(=O)n1c(CCCc2ccccc2)cc2ccc(Cl)cc21 (centres undefined)
IC50 (Oxoeicosanoid receptor 1 [8]): 210 nM

SMILES: CC(CC(=O)O)CC(=O)c1c(C(O)CCCCCc2ccccc2)n(C)c2ccc(Cl)cc12 (centres undefined)
Drug uptake [11]: Active

SMILES: C[C@H](CC(=O)O)CC(=O)c1c([C@H](O)CCCCCc2ccccc2)n(C)c2ccc(Cl)cc12
IC50 (Oxoeicosanoid receptor 1 [8]): 260 nM

SMILES: C[C@@H](CC(=O)O)CC(=O)c1c(CCCCCCc2ccccc2)n(C)c2ccc(Cl)cc12
Tmax [12]: 2.5 h
Cmax [17]: 79 µM
half-life [22]: 9.3 h
AUC(0-t) at 24 h [27]: 1080 µM·h
concentration at 24 h [32]: > 20 µM
Drug metabolism [34]: Metabolite_Detected
Drug uptake [11]: Active

SMILES: C[C@@H](CC(=O)O)CC(=O)c1c([C@H](O)CCCCCc2ccccc2)n(C)c2ccc(Cl)cc12
IC50 (Oxoeicosanoid receptor 1 [8]): 750 nM

SMILES: CCCCCCc1cc2ccc(Cl)cc2n1C(=O)CC(C)CC(=O)O (racemic)
concentration at 1 h [2]: > 25 µM
concentration at 8 h [3]: < 0.5 µM
Tmax [4]: 0.9 h
Cmax [5]: 27 µM
half-life [6]: 1.2 h
AUC(0-t) at 24 h [7]: 55 µM·h

Further lines, results first:

IC50 (Oxoeicosanoid receptor 1 [8]): 12 nM
SMILES: CC(CC(=O)O)CC(=O)n1c(CCCCCCc2ccccc2)cc2ccc(Cl)cc21 (centres undefined)

IC50 (Oxoeicosanoid receptor 1 [8]): 38 nM
SMILES: CC(CC(=O)O)CC(=O)c1c(CCCCCC(F)(F)F)n(C)c2ccc(Cl)cc12 (centres undefined)

IC50 (Oxoeicosanoid receptor 1 [8]): 0.38 to 0.69 nM
concentration at 72 h [9]: 1.5 µM
concentration at 168 h [10]: 0.2 µM
Drug uptake [11]: Active
SMILES: C[C@H](CC(=O)O)CC(=O)c1c([C@@H](O)CCCCCc2ccccc2)n(C)c2ccc(Cl)cc12

IC50 (Oxoeicosanoid receptor 1 [8]): 0.12 nM
Tmax [4]: 1.3 h
Tmax [12]: 0.8 h
Tmax [13]: 0.7 h
Tmax [14]: 0.7 h
Tmax [15]: 1.2 h
Tmax [16]: 1.2 h
Cmax [5]: 106 µM
Cmax [17]: 32 µM
Cmax [18]: 4.5 µM
Cmax [19]: 7.8 µM
Cmax [20]: 18 µM
Cmax [21]: 35 µM
half-life [6]: 3.5 h
half-life [22]: 3.4 h
half-life [23]: 0.9 h
half-life [24]: 1.1 h
half-life [25]: 1.9 h
half-life [26]: 2.8 h
AUC(0-t) at 24 h [7]: 684 µM·h
AUC(0-t) at 24 h [27]: 169 µM·h
AUC(0-t) at 24 h [28]: 13 µM·h
AUC(0-t) at 24 h [29]: 26 µM·h
AUC(0-t) at 24 h [30]: 78 µM·h
AUC(0-t) at 24 h [31]: 171 µM·h
concentration at 24 h [32]: 1 µM
Drug metabolism [33]: Metabolite_Detected
concentration at 72 h [9]: 0.16 µM
concentration at 168 h [10]: 0.04 µM
Drug uptake [11]: Active
SMILES: C[C@H](CC(=O)O)CC(=O)c1c(CCCCCCc2ccccc2)n(C)c2ccc(Cl)cc12

IC50 (Oxoeicosanoid receptor 1 [8]): 18 nM
SMILES: CC(CC(=O)O)CC(=O)n1c(CCCCc2ccccc2)cc2ccc(Cl)cc21 (centres undefined)

IC50 (Oxoeicosanoid receptor 1 [8]): 17 to 26 nM
Tmax [4]: 0.6 h
Cmax [5]: 121 µM
half-life [6]: 0.7 h
AUC(0-t) at 24 h [7]: 198 µM·h
SMILES: CCCCCCc1c(C(=O)CC(C)CC(=O)O)c2cc(Cl)ccc2n1C (racemic)

IC50 (Oxoeicosanoid receptor 1 [8]): 2.1 nM
Tmax [4]: 2 h
Cmax [5]: 55 µM
half-life [6]: 3 h
AUC(0-t) at 24 h [7]: 294 µM·h
Drug metabolism [35]: Metabolite_Detected
SMILES: CC(CC(=O)O)CC(=O)n1c(CCCCCc2ccccc2)cc2ccc(Cl)cc21 (racemic)

IC50 (Oxoeicosanoid receptor 1 [8]): 0.28 nM
Tmax [4]: 2.5 h
Cmax [5]: 108 µM
half-life [6]: 7.4 h
AUC(0-t) at 24 h [7]: 1250 µM·h
Drug metabolism [36]: Metabolite_Detected
SMILES: CC(CC(=O)O)CC(=O)c1c(CCCCCCc2ccccc2)n(C)c2ccc(Cl)cc12 (racemic)

— ChEMBL document CHEMBL4251757 (J Med Chem, 2018)
